Measurements published in ChEMBL document CHEMBL1629571, “High prevalence of plasmid-mediated quinolone resistance determinants qnr, aac(6')-Ib-cr, and qepA among ceftiofur-resistant Enterobacteriaceae isolates from companion and food-producing animals” (2009).
Converted amounts (≈) assume the structure as drawn.

Legend:
[1] = tested on: Escherichia coli; assay: Antimicrobial activity against Escherichia coli J53 transformed with pHNPA1 carrying qnrB6 gene by agar dilution method
[2] = tested on: Escherichia coli; assay: Antimicrobial activity against Escherichia coli J53 transformed with pHND2 carrying qnrB6 and CTX-M-9G genes by agar dilution method
[3] = tested on: Klebsiella pneumoniae; assay: Antimicrobial activity against Klebsiella pneumoniae D10 expressing aac(6')-Ib-cr, qnrB4, CTX-M-1G and DHA-1 genes by agar dilution method; format: functional
[4] = tested on: Escherichia coli; assay: Antimicrobial activity against Escherichia coli PA11 expressing aac(6')-Ib-cr, qnrS1 and qepA genes by agar dilution method; format: functional
How it was run: (§1)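 Agar dilution MICs per CLSI guidelines, with E. coli ATCC 25922 as the quality-control strain. Isolates were ceftiofur-resistant (MIC ≥ 8 μg/ml) Enterobacteriaceae from diseased companion or food-producing animals in Guangdong, China. They were identified biochemically and with Biolog Microlog, and PMQR and β-lactamase genes were typed by PCR and sequencing.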

[5] = tested on: Escherichia coli; assay: Antimicrobial activity against Escherichia coli J53 transformed with pHND3 carrying qnrB6 gene by agar dilution method; format: functional
How it was run: (§2)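 Transconjugants came from liquid mating of qnr-positive donors into E. coli J53Azi^r. They were selected on tryptic soy agar with sodium azide (100 μg/ml) plus sulfamethoxazole (300 μg/ml) or ampicillin (100 μg/ml). MICs were determined by CLSI agar dilution, with E. coli ATCC 25922 as the quality control strain.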

[6] = tested on: Citrobacter freundii; assay: Antimicrobial activity against Citrobacter freundii D26 expressing qnrB6 and CTX-M-9G genes by agar dilution method; format: functional; how it was run: as §1
[7] = tested on: Escherichia coli; assay: Antimicrobial activity against Escherichia coli J53 by agar dilution method; format: functional
[8] = tested on: Klebsiella pneumoniae; assay: Antimicrobial activity against Klebsiella pneumoniae D24 expressing qnrB6 and CTX-M-9G genes by agar dilution method
[9] = tested on: Escherichia coli; assay: Antimicrobial activity against Escherichia coli J53 transformed with pHNDU1 carrying qnrB6 gene by agar dilution method; format: functional; how it was run: as §2
[10] = tested on: Escherichia coli; assay: Antimicrobial activity against Escherichia coli Du19 expressing qnrB6 and CTX-M-9G genes by agar dilution method; format: functional; how it was run: as §1
[11] = tested on: Escherichia coli; assay: Antimicrobial activity against Escherichia coli J53 transformed with pHND1 carrying DHA-1 gene by agar dilution method; format: functional; how it was run: as §2
[12] = tested on: Escherichia coli; assay: Antimicrobial activity against Escherichia coli PA09 expressing aac(6')-Ib-cr gene by agar dilution method
[13] = tested on: Klebsiella pneumoniae; assay: Antimicrobial activity against Klebsiella pneumoniae C1 expressing aac(6')-Ib-cr gene by agar dilution method
[14] = tested on: Klebsiella pneumoniae; assay: Antimicrobial activity against Klebsiella pneumoniae C7 expressing aac(6')-Ib-cr gene by agar dilution method
[15] = tested on: Escherichia coli; assay: Antimicrobial activity against Escherichia coli PA11 expressing aac(6')-Ib-cr, qnrS1 and qepA genes by Etest; format: functional
[16] = tested on: Escherichia coli; assay: Antimicrobial activity against Escherichia coli D71 expressing qepA, CTX-M-1G and CTX-M-9G genes by agar dilution method
[17] = tested on: Escherichia coli; assay: Antimicrobial activity against Escherichia coli PA14 expressing aac(6')-Ib-cr and qepA genes by agar dilution method
[18] = tested on: Escherichia coli; assay: Antimicrobial activity against Escherichia coli P498 expressing qnrS1 gene by agar dilution method
[19] = tested on: Klebsiella pneumoniae; assay: Antimicrobial activity against Klebsiella pneumoniae D24 expressing aac(6')-Ib-cr and CTX-M-9G genes by Etest
[20] = tested on: Citrobacter freundii; assay: Antimicrobial activity against Citrobacter freundii D26 expressing qnrB6 and CTX-M-9G genes by Etest; format: functional
[21] = tested on: Escherichia coli; assay: Antimicrobial activity against Escherichia coli Chi197 expressing aac(6')-Ib-cr and CTX-M-9G genes by agar dilution method
[22] = tested on: Escherichia coli; assay: Antimicrobial activity against Escherichia coli J53 transformed with pHND1 carrying DHA-1 gene by Etest; format: functional
[23] = tested on: Escherichia coli; assay: Antimicrobial activity against Escherichia coli J53 transformed with pHNDU1 carrying qnrB6 gene by Etest; format: functional
[24] = tested on: Escherichia coli; assay: Antimicrobial activity against Escherichia coli Du19 expressing qnrB6 and CTX-M-9G genes by Etest; format: functional
[25] = tested on: Escherichia coli; assay: Antimicrobial activity against Escherichia coli J53 transformed with pHND2 carrying qnrB6 and CTX-M-9G genes by Etest; format: functional
[26] = tested on: Klebsiella pneumoniae; assay: Antimicrobial activity against Klebsiella pneumoniae D10 expressing aac(6')-Ib-cr, qnrB4, CTX-M-1G and DHA-1 genes by Etest; format: functional

Row | Compound | MIC [1] [mg/L] | MIC [2] [mg/L] | MIC [3] [mg/L] | MIC [4] [mg/L] | MIC [5] [mg/L] | MIC [6] [mg/L] | MIC [7] [mg/L] | MIC [8] [mg/L] | MIC [9] [mg/L] | MIC [10] [mg/L] | MIC [11] [mg/L] | further results
1 | CC(C)(O/N=C(\C(=O)N[C@@H]1C(=O)N2C(C(=O)[O-])=C(C[n+]3ccccc3)CS[C@H]12)c1csc(N)n1)C(=O)O [CEFTAZIDIME] | 1 (≈ 1.83 µM) | 1 (≈ 1.83 µM) | 128 (≈ 234 µM) | 32 (≈ 58.5 µM) | 0.125 (≈ 0.229 µM) | 1 (≈ 1.83 µM) | 0.125 (≈ 0.229 µM) | 2 (≈ 3.66 µM) | 0.5 (≈ 0.915 µM) | 16 (≈ 29.3 µM) | 0.25 (≈ 0.457 µM) | –
2 | GENTAMICIN | – | – | > 128 | > 256 | 16 | > 128 | 0.125 | – | > 128 | > 128 | > 128 | –
3 | CC1(C)S[C@@H]2[C@H](NC(=O)[C@H](N)c3ccccc3)C(=O)N2[C@H]1C(=O)O [AMPICILLIN] | > 256 | > 128 | > 128 | > 256 | > 128 | > 128 | – | > 128 | 64 (≈ 183 µM) | > 128 | > 128 | –
4 | O=C(O)c1cn(C2CC2)c2cc(N3CCNCC3)c(F)cc2c1=O [CIPROFLOXACIN] | – | – | – | > 128 | – | 4 (≈ 12.1 µM) | – | 2 (≈ 6.04 µM) | – | 64 (≈ 193 µM) | – | MIC [12]: 64 mg/L (≈ 193 µM); MIC [13]: 8 mg/L (≈ 24.1 µM); MIC [14]: 8 mg/L (≈ 24.1 µM); MIC [15]: > 128 mg/L; MIC [16]: 64 mg/L (≈ 193 µM); MIC [17]: > 128 mg/L; MIC [18]: 64 mg/L (≈ 193 µM); MIC [19]: 2 mg/L (≈ 6.04 µM); MIC [20]: 4 mg/L (≈ 12.1 µM); MIC [21]: 64 mg/L (≈ 193 µM)
5 | C[C@H]1COc2c(N3CCN(C)CC3)c(F)cc3c(=O)c(C(=O)O)cn1c23.C[C@H]1COc2c(N3CCN(C)CC3)c(F)cc3c(=O)c(C(=O)O)cn1c23.O [LEVOFLOXACIN] | – | – | – | – | – | – | – | – | – | – | – | MIC [15]: 128 mg/L; MIC [22]: 0.25 mg/L; MIC [23]: 2 mg/L; MIC [20]: 2 mg/L; MIC [24]: 16 mg/L; MIC [25]: 0.25 mg/L; MIC [26]: 16 mg/L
6 | COc1cc(Cc2cnc(N)nc2N)cc(OC)c1OC [TRIMETHOPRIM] | > 256 | > 256 | > 256 | > 256 | > 256 | > 256 | 0.25 (≈ 0.861 µM) | > 256 | 0.5 (≈ 1.72 µM) | > 256 | > 256 | –
7 | CCn1cc(C(=O)O)c(=O)c2ccc(C)nc21 [NALIDIXIC ACID] | 32 (≈ 138 µM) | 16 (≈ 68.9 µM) | > 128 | > 128 | 4 (≈ 17.2 µM) | 128 (≈ 551 µM) | 4 (≈ 17.2 µM) | 64 (≈ 276 µM) | 64 (≈ 276 µM) | > 128 | 16 (≈ 68.9 µM) | –
8 | CO/N=C(\C(=O)N[C@@H]1C(=O)N2C(C(=O)[O-])=C(C[n+]3cccc4c3CCCC4)CS[C@H]12)c1csc(N)n1 [CEFQUINOME] | 0.25 (≈ 0.473 µM) | 8 (≈ 15.1 µM) | 64 (≈ 121 µM) | 64 (≈ 121 µM) | 0.06 (≈ 0.114 µM) | 64 (≈ 121 µM) | 0.06 (≈ 0.114 µM) | 64 (≈ 121 µM) | 0.25 (≈ 0.473 µM) | 32 (≈ 60.5 µM) | 0.06 (≈ 0.114 µM) | –
9 | CO/N=C(\C(=O)N[C@@H]1C(=O)N2C(C(=O)O)=C(COC(C)=O)CS[C@H]12)c1csc(N)n1 [CEFOTAXIME] | 0.5 (≈ 1.1 µM) | 32 (≈ 70.3 µM) | 128 (≈ 281 µM) | 16 (≈ 35.1 µM) | 0.06 (≈ 0.132 µM) | 64 (≈ 141 µM) | 0.06 (≈ 0.132 µM) | 64 (≈ 141 µM) | 1 (≈ 2.2 µM) | 128 (≈ 281 µM) | 0.125 (≈ 0.274 µM) | –
10 | O=C(N[C@H](CO)[C@H](O)c1ccc([N+](=O)[O-])cc1)C(Cl)Cl [CHLORAMPHENICOL] | – | > 128 | > 128 | > 256 | 8 (≈ 24.8 µM) | 64 (≈ 198 µM) | 8 (≈ 24.8 µM) | > 128 | > 128 | > 128 | > 128 | –
11 | NCC[C@H](O)C(=O)N[C@@H]1C[C@H](N)[C@@H](O[C@H]2O[C@H](CN)[C@@H](O)[C@H](O)[C@H]2O)[C@H](O)[C@H]1O[C@H]1O[C@H](CO)[C@@H](O)[C@H](N)[C@H]1O [AMIKACIN] | 0.25 (≈ 0.427 µM) | 0.5 (≈ 0.854 µM) | > 128 | > 256 | 1 (≈ 1.71 µM) | > 128 | 0.5 (≈ 0.854 µM) | 2 (≈ 3.42 µM) | > 128 | > 128 | > 128 | –
12 | Cc1cc(NS(=O)(=O)c2ccc(N)cc2)no1 [SULFAMETHOXAZOLE] | > 256 | > 256 | > 256 | > 256 | 4 (≈ 15.8 µM) | > 256 | 16 (≈ 63.2 µM) | > 256 | 128 (≈ 505 µM) | > 256 | > 256 | –
13 | CO/N=C(\C(=O)N[C@@H]1C(=O)N2C(C(=O)O)=C(CSC(=O)c3ccco3)CS[C@H]12)c1csc(N)n1 [CEFTIOFUR] | 0.5 (≈ 0.955 µM) | 64 (≈ 122 µM) | 128 (≈ 244 µM) | > 128 | 0.25 (≈ 0.477 µM) | 128 (≈ 244 µM) | 0.25 (≈ 0.477 µM) | > 128 | 0.25 (≈ 0.477 µM) | 128 (≈ 244 µM) | 0.5 (≈ 0.955 µM) | –
